Laboratory results reported in ChEMBL document CHEMBL3525967, “In vitro glucuronidation of the antibacterial triclocarban and its oxidative metabolites” (Drug Metab Dispos, 2012).

Tests used:
[1] = Drug metabolism in microsomes (unknown origin) assessed as retention time treated with 10 uM triclocarban by LC-UV-MS method; format: ADME, Microsome
Liver microsome = test: Drug metabolism in human liver microsomes assessed as glucuronidation incubated for 5 mins prior to UDPGA addition measured after 5 to 30 mins by LC-UV analysis; format: ADME
How it was run: (§1)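 Microsomes or Sf-9 Supersomes (5 µg protein in 200 µL 100 mM potassium phosphate pH 7.4) pre-treated with alamethicin on ice 15 min; substrate 10 µM final (2% DMSO), MgCl2 and saccharolactone 10 mM each; 5 min preincubation at 37 °C, then UDPGA to start. Samples taken at 5, 10, 15, 30 min (or 2, 5, 10, 15 min) into ACN with internal standard; LC-UV-ESI-MS/MS.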

[2] = Drug metabolism in cynomolgus monkey liver microsomes assessed as glucuronidation incubated for 5 mins prior to UDPGA addition measured after 5 to 30 mins by LC-UV analysis; format: ADME, Macaca fascicularis; how it was run: as §1
[3] = Drug metabolism in B6C3F1 mouse liver microsomes assessed as glucuronidation incubated for 5 mins prior to UDPGA addition measured after 5 to 30 mins by LC-UV analysis; format: ADME; how it was run: as §1
[4] = Drug metabolism in human intestinal microsomes assessed as glucuronidation incubated for 5 mins prior to UDPGA addition measured after 5 to 30 mins by LC-UV analysis; format: ADME, Intestine, Microsome; how it was run: as §1
[5] = biological target: T1, UDP-glucuronosyltransferase 1A3 (Homo sapiens, UniProt P35503); test: Drug metabolism assessed as human UGT1A3-mediated glucuronidation expressed in baculovirus infected insect sf9 cells incubated for 5 mins prior to UDPGA addition measured after 5 to 30 mins by LC-UV analysis; format: ADME; how it was run: as §1
T1 sequence (P35503 whole entry): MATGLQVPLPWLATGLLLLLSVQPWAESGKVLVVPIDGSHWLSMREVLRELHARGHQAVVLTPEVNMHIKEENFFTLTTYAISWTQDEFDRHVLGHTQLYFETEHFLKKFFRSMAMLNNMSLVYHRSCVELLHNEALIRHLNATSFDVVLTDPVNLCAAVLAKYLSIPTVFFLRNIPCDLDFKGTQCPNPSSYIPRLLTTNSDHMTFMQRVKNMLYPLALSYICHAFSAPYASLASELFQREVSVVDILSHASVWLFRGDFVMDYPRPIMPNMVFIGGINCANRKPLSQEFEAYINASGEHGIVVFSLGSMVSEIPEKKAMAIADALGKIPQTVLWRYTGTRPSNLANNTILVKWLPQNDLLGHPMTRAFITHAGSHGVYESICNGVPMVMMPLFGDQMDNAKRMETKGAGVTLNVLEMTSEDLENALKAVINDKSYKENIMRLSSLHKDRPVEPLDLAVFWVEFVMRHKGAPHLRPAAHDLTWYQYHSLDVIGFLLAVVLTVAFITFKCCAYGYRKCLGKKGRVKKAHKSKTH

[6] = biological target: T2, UDP-glucuronosyltransferase 1A4 (Homo sapiens, UniProt P22310); test: Drug metabolism assessed as human UGT1A4-mediated glucuronidation expressed in baculovirus infected insect sf9 cells incubated for 5 mins prior to UDPGA addition measured after 5 to 30 mins by LC-UV analysis; format: ADME; how it was run: as §1
T2 sequence (P22310 whole entry): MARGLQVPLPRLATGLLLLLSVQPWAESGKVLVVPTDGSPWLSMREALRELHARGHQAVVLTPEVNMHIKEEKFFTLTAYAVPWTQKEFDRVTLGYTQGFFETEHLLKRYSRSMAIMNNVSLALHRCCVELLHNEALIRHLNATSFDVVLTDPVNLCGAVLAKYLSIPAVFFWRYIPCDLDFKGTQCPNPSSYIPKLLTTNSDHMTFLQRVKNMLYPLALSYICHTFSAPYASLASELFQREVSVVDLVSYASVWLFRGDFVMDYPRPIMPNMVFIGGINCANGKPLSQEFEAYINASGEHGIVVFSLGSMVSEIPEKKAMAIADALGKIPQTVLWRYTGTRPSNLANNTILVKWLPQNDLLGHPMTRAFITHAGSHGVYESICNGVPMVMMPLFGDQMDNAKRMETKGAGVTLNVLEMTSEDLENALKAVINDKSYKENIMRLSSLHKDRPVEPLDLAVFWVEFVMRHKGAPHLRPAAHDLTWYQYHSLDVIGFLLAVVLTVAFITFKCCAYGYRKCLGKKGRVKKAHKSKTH

[7] = biological target: T3, UDP-glucuronosyltransferase 1A8 (Homo sapiens, UniProt Q9HAW9); test: Drug metabolism assessed as human UGT1A8-mediated glucuronidation expressed in baculovirus infected insect sf9 cells incubated for 5 mins prior to UDPGA addition measured after 5 to 30 mins by LC-UV analysis; format: ADME; how it was run: as §1
T3 sequence (Q9HAW9 whole entry): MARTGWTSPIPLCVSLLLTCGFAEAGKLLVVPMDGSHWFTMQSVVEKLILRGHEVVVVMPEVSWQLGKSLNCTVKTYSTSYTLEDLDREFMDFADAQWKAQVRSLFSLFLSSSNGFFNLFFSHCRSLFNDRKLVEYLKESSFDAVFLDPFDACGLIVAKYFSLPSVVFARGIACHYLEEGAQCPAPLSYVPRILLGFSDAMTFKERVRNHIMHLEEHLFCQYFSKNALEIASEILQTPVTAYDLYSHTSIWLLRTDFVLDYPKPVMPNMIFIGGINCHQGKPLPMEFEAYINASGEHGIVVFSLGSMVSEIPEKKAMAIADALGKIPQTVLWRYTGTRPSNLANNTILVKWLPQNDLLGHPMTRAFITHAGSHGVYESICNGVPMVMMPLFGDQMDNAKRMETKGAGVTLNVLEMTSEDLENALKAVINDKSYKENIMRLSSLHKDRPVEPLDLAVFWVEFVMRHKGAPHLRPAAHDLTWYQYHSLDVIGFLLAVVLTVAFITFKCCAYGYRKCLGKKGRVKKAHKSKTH

[8] = biological target: T4, UDP-glucuronosyltransferase 2B7 (Homo sapiens, UniProt P16662); test: Drug metabolism assessed as human UGT2B7-mediated glucuronidation expressed in baculovirus infected insect sf9 cells incubated for 5 mins prior to UDPGA addition measured after 5 to 30 mins by LC-UV analysis; format: ADME; how it was run: as §1
T4 sequence (P16662 whole entry): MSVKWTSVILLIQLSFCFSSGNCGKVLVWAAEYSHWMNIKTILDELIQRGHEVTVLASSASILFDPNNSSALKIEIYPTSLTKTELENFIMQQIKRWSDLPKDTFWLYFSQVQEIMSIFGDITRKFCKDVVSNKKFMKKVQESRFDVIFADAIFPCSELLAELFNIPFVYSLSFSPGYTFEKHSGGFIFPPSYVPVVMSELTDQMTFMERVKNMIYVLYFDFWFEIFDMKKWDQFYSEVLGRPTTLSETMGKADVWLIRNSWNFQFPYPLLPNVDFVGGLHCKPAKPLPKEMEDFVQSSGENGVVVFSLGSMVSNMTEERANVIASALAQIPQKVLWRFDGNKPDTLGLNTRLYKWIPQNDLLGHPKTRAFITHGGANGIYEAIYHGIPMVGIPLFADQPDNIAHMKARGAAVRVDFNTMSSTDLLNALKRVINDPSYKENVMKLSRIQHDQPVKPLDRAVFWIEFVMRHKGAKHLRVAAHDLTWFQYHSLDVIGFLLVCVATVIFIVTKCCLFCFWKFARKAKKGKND

Structure (SMILES)	Retention_time [1] [min]	Drug metabolism (Liver microsome) [pmol/min/mg]	Drug metabolism [2] [pmol/min/mg]	Drug metabolism [3] [pmol/min/mg]	Drug metabolism [4] [pmol/min/mg]	Drug metabolism [5] [pmol/min/mg]	Drug metabolism [6]	Drug metabolism [7] [pmol/min/mg]	Drug metabolism ([8]; BLD = below limit of detection)	Drug metabolism [8]
O=C(Nc1ccc(Cl)c(Cl)c1)Nc1ccc(Cl)cc1O	6.81	2700	22800	2600	5700	390	metabolite_not_detected	5700	BLD	–
O=C(Nc1ccc(Cl)cc1)Nc1cc(Cl)c(Cl)cc1O	7.45	8500	16300	7900	3900	410	metabolite_not_detected	5000	BLD	–
O=C(Nc1ccc(Cl)c(O)c1)Nc1ccc(Cl)c(Cl)c1	4.61	5200	9500	14700	7100	540	metabolite_not_detected	9400	–	metabolite_not_detected
